Test results reported in ChEMBL document CHEMBL1159121, “Synthesis, in vitro structure-activity relationship, and in vivo studies of 2-arylthiazolidine-4-carboxylic acid amides as anticancer agents” (Bioorg Med Chem, 2010).

Assays:
RH7777 [1] = experiment: Cytotoxicity against rat RH7777 cells after 96 hrs by SRB assay; type: cell-based; conditions: RH7777, 96 h
Outline: (§1)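 Prostate lines in RPMI1640/10% FBS; RH7777 in DMEM/10% FBS. Cells TCA-fixed, stained with 0.4% SRB, absorbance read at 540 nm. IC50 from nonlinear regression of % survival against concentration.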

LNCaP = experiment: Antiproliferative activity against human LNCAP cells after 96 hrs by SRB assay; type: functional, cell-based; outline: as §1
PC-3 = experiment: Antiproliferative activity against human PC3 cells after 96 hrs by SRB assay; type: functional, cell-based; conditions: PC-3, 96 h
DU-145 = experiment: Antiproliferative activity against human DU145 cells after 96 hrs by SRB assay; type: functional, cell-based; conditions: DU-145, 96 h; outline: as §1
PPC-1 = experiment: Antiproliferative activity against human PPC1 cells after 96 hrs by SRB assay; type: functional, cell-based; conditions: PPC-1, 96 h; outline: as §1
[2] = Antiproliferative activity against human WM164 cells after 48 hrs by SRB assay; type: functional, cell-based; conditions: WM164, 48 h
Outline: (§2)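 Melanoma lines and control fibroblasts grown at 37 °C, 5% CO2, then exposed to a wide concentration range for 48 h in round-bottom 96-well plates. Fixed with 10% TCA, stained with SRB, protein read at 560 nm. IC50 (50% growth inhibition versus untreated) obtained by nonlinear regression.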

A-375 = experiment: Antiproliferative activity against human A375 cells after 48 hrs by SRB assay; type: functional, cell-based; conditions: A-375, 48 h; outline: as §2
[3] = Selectivity ratio of IC50 for human fibroblasts to IC50 for human melanoma cells; type: ADME; conditions: human fibroblasts and human melanoma cells, read-out: Ratio IC50
RH7777 [4] = experiment: Selectivity ratio of IC50 for rat RH7777 cells to IC50 for human prostate cancer cells
Outline: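 Ratio of RH7777 IC50 to the mean IC50 over four prostate lines (DU 145, PC-3, LNCaP, PPC-1). Prostate lines grown in RPMI1640/10% FBS and RH7777 in DMEM/10% FBS. Read by SRB (0.4%) at 540 nm; IC50 by nonlinear regression.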

[5] = Cytotoxicity against human fibroblasts after 48 hrs by SRB assay; type: cell-based; conditions: Fibroblast; outline: as §2
[6] = Antiproliferative activity against mouse B16-F1 cells after 48 hrs by SRB assay; type: functional, cell-based; conditions: B16-F1, 48 h; outline: as §2

Row | Structure (SMILES) | IC50 (LNCaP) [µM] | IC50 (PC-3) [µM] | IC50 (DU-145) [µM] | IC50 (A-375) [µM] | IC50 (RH7777 [1]) [µM] | IC50 (PPC-1) [µM] | IC50 [2] [µM] | selectivity ratio [3] | Ratio IC50 (RH7777 [4]) | IC50 [5] [µM] | IC50 [6] [µM]
1 | CC(=O)Nc1ccc(C2N[C@H](C(=O)NC34CC5CC(CC(C5)C3)C4)CS2)cc1 (mixture of isomers) | 5.7 | > 20 | > 20 | 138 | > 20 | > 20 | 128 | – | – | > 100 | 96.5
2 | CCCCCCCCC/C=C\CCCCCCCNC(=O)[C@@H]1CSC(c2cc(OC)c(OC)c(OC)c2)N1 (mixture of isomers) | 0.7 | 1.5 | 1.2 | 2.4 | 8.4 | 0.5 | 1.3 | 1.7 | 8.6 | 4.8 | 4.7
3 | CCCCCCCCCCCCCCCCNC(=O)[C@H](CSC)NCc1ccc(NC(C)=O)cc1 | – | – | – | 108 | – | – | 145 | – | – | > 100 | –
4 | CN(C)/N=N/c1[nH]cnc1C(N)=O [DACARBAZINE] | – | – | – | > 100 | – | – | > 100 | – | – | > 100 | > 100
5 | CCCCCCCCCCNC(=O)[C@@H]1CSC(c2cc(OC)c(OC)c(OC)c2)N1 (mixture of isomers) | 2.2 | 4.4 | 4.1 | – | 6 | 2.1 | – | – | – | – | –
6 | CCCCCCCCCCCCCCCCNC(=O)[C@@H](N)CSCc1ccccc1 | – | – | – | 15.1 | – | – | 12.8 | – | – | 16.4 | –
7 | CC(=O)Nc1ccc(C2N[C@H](C(=O)Nc3ccc4c(c3)Cc3ccccc3-4)CS2)cc1 (mixture of isomers) | – | – | – | – | – | – | – | 11.3 | – | – | –
8 | CCCCCCCCCCCCCCCCNC(=O)[C@@H]1CSC(c2ccccc2)N1 (mixture of isomers) | – | – | – | – | – | – | 0.7 | – | – | 2.2 | –
9 | CCCCCCCCCCCCCCCCNC(=O)[C@@H](N)CSC | – | – | – | 12.9 | – | – | 14.4 | – | – | 61.2 | –
10 | CC(=O)Nc1ccc(C2N[C@H](C(=O)NC3C4CC5CC(C4)CC3C5)CS2)cc1 (mixture of isomers) | 9.7 | > 20 | > 20 | 66 | > 20 | > 20 | 64.4 | – | – | > 100 | 108
11 | CNC(=O)c1cc(Oc2ccc(NC(=O)Nc3ccc(Cl)c(C(F)(F)F)c3)cc2)ccn1 [SORAFENIB] | – | – | – | – | – | – | 5 | 3 | – | – | 4.9
12 | CC(=O)Nc1ccc(C2N[C@H](C(=O)Nc3nc4ccccc4s3)CS2)cc1 (mixture of isomers) | > 20 | > 20 | > 20 | 45.9 | > 20 | > 20 | > 100 | – | – | > 100 | 55.3
13 | CCCCCCCCNC(=O)[C@@H]1CSC(c2cc(OC)c(OC)c(OC)c2)N1 (mixture of isomers) | 2.7 | > 20 | 17.3 | – | > 20 | 14 | – | – | – | – | –

Further lines, with some results ahead:

Row | IC50 (LNCaP) [µM] | IC50 (PC-3) [µM] | IC50 (DU-145) [µM] | IC50 (A-375) [µM] | Structure (SMILES) | IC50 (RH7777 [1]) [µM] | IC50 (PPC-1) [µM] | IC50 [2] [µM] | selectivity ratio [3] | Ratio IC50 (RH7777 [4]) | IC50 [5] [µM] | IC50 [6] [µM]
14 | 1.9 | 2.9 | 2.1 | – | CCCCCCCCCCCCCCNC(=O)[C@H]1CSC(c2cc(OC)c(OC)c(OC)c2)N1 (mixture of isomers) | 5.8 | 0.7 | – | – | – | – | –
15 | 2 | 0.9 | 0.7 | 20.4 | CCCCCCCCCCCCCCCCNC(=O)[C@@H]1CSC(c2ccc(NC(=O)CCl)cc2)N1 (mixture of isomers) | 9.4 | 0.4 | 5.7 | 0.6 | 9.4 | 25.4 | 93.3
16 | 1.4 | 6 | 3.2 | 1.8 | CCCCCCCCCCCCCCCCNC(=O)[C@@H]1CSC(c2ccc(N(C)C)cc2)N1 (mixture of isomers) | 10 | 0.4 | 1.5 | 6.3 | 3.6 | 21 | 6.7
17 | 3.3 | 2.7 | 4.6 | 9.3 | CCCCCCCCCCCCCCCCNC(=O)[C@@H]1CSC(c2ccccc2NC(C)=O)N1 (mixture of isomers) | 13.2 | 1.5 | 3.9 | 3.9 | 4.4 | 27.8 | 8
18 | 1.5 | 2.4 | 2.6 | – | CCCCCCCCCCCCCCCCNC(=O)[C@@H]1CSC(c2ccc(N)cc2)N1 (mixture of isomers) | 9.4 | 0.6 | – | – | 5.3 | – | –
19 | 2 | 2.1 | 1.8 | 2.7 | CCCCCCCCC#CCCCCCCCCCNC(=O)[C@@H]1CSC(c2ccc(NC(C)=O)cc2)N1 (mixture of isomers) | 6.6 | 0.7 | 1.3 | 3.8 | 4 | 7 | 1.6
20 | 4.7 | 4.5 | 4.7 | 14.4 | CCCCCCCCCCCCCCCCNC[C@@H]1CSC(c2ccc(NC(C)=O)cc2)N1 (mixture of isomers) | 7.9 | 2.4 | 3.2 | 8.6 | 1.9 | 84.5 | 11.9
21 | 1.6 | 4.9 | 4.1 | 4.6 | CCCCCCCCCCCCCCCCCCNC(=O)[C@@H]1CSC(c2cc(OC)c(OC)c(OC)c2)N1 (mixture of isomers) | 14 | 1 | 3 | 1 | 4.8 | 4.7 | 5.9
22 | > 20 | > 20 | > 20 | 28 | CCCCCCCCCCCCCCCCOC(=O)[C@@H]1CSC(c2ccc(NC(C)=O)cc2)N1 (mixture of isomers) | > 20 | > 20 | 18.5 | – | – | > 100 | 41.9
23 | 1.1 | 2.7 | 2.2 | 1.5 | CCCCCCCCCCCCCCCCNC(=O)[C@@H]1CSC(c2ccc(OC)cc2)N1 (mixture of isomers) | 8.4 | 0.4 | 1 | 5.1 | 5.3 | – | 2.3
24 | 1.8 | 3.7 | 3.9 | 20.6 | CCCCCCCCCCCCCCCCCCN(C)C(=O)[C@@H]1CSC(c2ccc(NC(C)=O)cc2)N1 (mixture of isomers) | 9.2 | 0.8 | 10.7 | – | 3.6 | > 100 | 18.9
25 | 1.4 | 2.1 | 1.5 | 5.3 | CCCCCCCCC/C=C/CCCCCCCNC(=O)[C@@H]1CSC(c2ccccc2)N1 (mixture of isomers) | 8.9 | 0.6 | – | 2.1 | 6.5 | 12.4 | 10.1
26 | 2 | 2.6 | 2.2 | – | CCCCCCCCCCCCCCNC(=O)[C@@H]1CSC(c2cc(OC)c(OC)c(OC)c2)N1 (mixture of isomers) | 6.1 | 0.6 | – | – | – | – | –
27 | 2 | 2.9 | 2.4 | – | CCCCCCCCCCCCNC(=O)[C@@H]1CSC(c2ccc(N)cc2)N1 (mixture of isomers) | 7.3 | 1.2 | – | – | 3.4 | – | –
28 | 1.8 | 2.5 | 3.2 | 3.6 | CCCCCCCCCCCCCCCCNC(=O)[C@@H]1CSC(c2ccc(NC(N)=O)cc2)N1 (mixture of isomers) | 6.7 | 0.5 | 1.7 | 1.8 | 3.4 | 7.2 | –
29 | 4.8 | > 20 | > 20 | 50.6 | CCCCCCCCCCCCCCCCNC(=O)[C@@H]1CSC(c2ccc(NS(C)(=O)=O)cc2)N1 (mixture of isomers) | > 20 | 1.1 | 18.6 | – | – | > 100 | 114
30 | 1.4 | 2.9 | 2.8 | – | CCCCCCCCCCCCNC(=O)[C@@H]1CSC(c2cc(OC)c(OC)c(OC)c2)N1 (mixture of isomers) | 6.5 | 1 | – | – | – | – | –
31 | – | – | – | 11.9 | CCCCCCCCCCCCCCCCNC(=O)CNCc1ccc(NC(C)=O)cc1 | – | – | 10.2 | – | – | 24 | –
